According to ChEMBL document CHEMBL4184290, “Design, synthesis, and discovery of 5-((1,3-diphenyl-1H-pyrazol-4-yl)methylene)pyrimidine-2,4,6(1H,3H,5H)-triones and related derivatives as novel inhibitors of mPGES-1” (Bioorg Med Chem Lett, 2018):

What was measured:
[1] = target: T1, Prostaglandin E synthase (Homo sapiens) (UniProt O14684); experiment: Inhibition of human mPGES1 expressed in 293 cell microsomes at 10 uM preincubated for 15 mins followed by PGH2 substrate addition measured after 3 secs by enzyme immunoassay relative to control
T1 sequence (whole entry): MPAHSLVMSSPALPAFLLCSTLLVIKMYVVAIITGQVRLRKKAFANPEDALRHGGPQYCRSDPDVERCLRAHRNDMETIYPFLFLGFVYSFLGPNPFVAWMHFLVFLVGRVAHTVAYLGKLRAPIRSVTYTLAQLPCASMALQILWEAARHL
Method in brief: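 Single-point screen at 10 μM against human mPGES-1, reported as % inhibition. Only compounds reaching the ≥70% cutoff went on to IC50 determination. Data are means ± SD from triplicate determinations.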

COX1/COX2 = experiment: Inhibition of ovine COX1/human COX2 assessed as reduction in PGF2alpha production at 100 uM preincubated for 10 mins followed by arachidonic acid substrate addition measured after 2 mins by colorimetric assay relative to control; conditions: sheep (COX1) / human (COX2), ovine COX1/human COX2 enzyme, probe arachidonic acid
Prostaglandin E synthase = target: T2, Prostaglandin E synthase (Homo sapiens, UniProt O14684); experiment: Inhibition of human mPGES1 expressed in 293 cell microsomes preincubated for 15 mins followed by PGH2 substrate addition measured after 3 secs by enzyme immunoassay
T2 sequence (O14684 whole entry): T1 sequence (whole entry)
Method in brief: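 Compounds were first screened against human mPGES-1 at 10 μM, and IC50 values were determined only for those giving ≥70% inhibition. Protein preparation and assay followed earlier reports. Values are means ± SD of single determinations run in triplicate.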

With `CCCCCCCCOc1ccc(-c2nn(-c3ccc(Cl)cc3)cc2C=C2C(=O)NC(=S)NC2=O)cc1` the inhibition [1] was over 70% and the inhibition at 2 min, 100 µM (COX1/COX2) was 0%.

Work on `O=C1NC(=S)NC(=O)C1=Cc1cn(-c2ccc(Cl)cc2)nc1-c1ccccc1` yielded an IC50 (Prostaglandin E synthase) of 0.561 µM and an inhibition [1] of over 70%.

With `CCCCCCOc1ccc(-c2nn(-c3ccc(Cl)cc3)cc2C=C(C#N)C#N)cc1` the inhibition [1] was 64%.

In the case of `CCCCOc1ccc(-c2nn(-c3ccc(Cl)cc3)cc2C=C2C(=O)NC(=S)NC2=O)cc1`, the inhibition [1] is reported as over 70% and the inhibition at 2 min, 100 µM (COX1/COX2) is reported as 4.4%.

`CCCCCCOc1ccc(-c2nn(-c3ccc(Cl)cc3)cc2/C=C2/SC(=O)NC2=O)cc1` gave an IC50 (Prostaglandin E synthase) of 1.39 µM and an inhibition [1] of over 70%.

For `CCCCCCOc1ccc(-c2nn(-c3ccc(Cl)cc3)cc2/C=C2/SC(=O)N(CC(=O)O)C2=O)cc1`, the IC50 (Prostaglandin E synthase) was 0.036 µM, the inhibition [1] was over 70% and the inhibition at 2 min, 100 µM (COX1/COX2) was 1.2%.

`CCCCOc1ccc(-c2nn(-c3ccccc3)cc2C=C2C(=O)NC(=S)NC2=O)cc1` gave an inhibition [1] of over 70% and an inhibition at 2 min, 100 µM (COX1/COX2) of 16%.

`CCCCCCCCCCOc1ccc(-c2nn(-c3ccc(Cl)cc3)cc2C=C2C(=O)NC(=O)NC2=O)cc1` was tested, and the inhibition [1] was over 70%.

`CCCCCCCCCCOc1ccc(-c2nn(-c3ccc(Cl)cc3)cc2C=C2C(=O)NC(=S)NC2=O)cc1` gave an inhibition [1] of over 70% and an inhibition at 2 min, 100 µM (COX1/COX2) of 11%.

Molecule `CCOc1ccc(-c2nn(-c3ccc(Cl)cc3)cc2C=C2C(=O)NC(=S)NC2=O)cc1` has an inhibition [1] of over 70% and an inhibition at 2 min, 100 µM (COX1/COX2) of 1%.

`CCOc1ccc(-c2nn(-c3ccc(Cl)cc3)cc2/C=C(\C#N)C(N)=O)cc1` showed an inhibition [1] of 32%.

`CCOc1ccc(-c2nn(-c3ccc(Cl)cc3)cc2C=C2C(=O)NC(=O)NC2=O)cc1` showed an inhibition [1] of over 70%.

`CCCCOc1ccc(-c2nn(-c3ccc(Cl)cc3)cc2C=C2C(=O)NC(=O)NC2=O)cc1` showed an inhibition [1] of over 70%.

Molecule `CCOc1ccc(-c2nn(-c3ccc(Cl)cc3)cc2/C=C2/SC(=O)NC2=O)cc1` has an IC50 (Prostaglandin E synthase) of 1.59 µM and an inhibition [1] of over 70%.

For `CCCCCCOc1ccc(-c2nn(-c3ccc(Cl)cc3)cc2C=C2C(=O)NC(=S)NC2=O)cc1`, the inhibition [1] was over 70% and the inhibition at 2 min, 100 µM (COX1/COX2) was 0.7%.

In the case of `CCCCCCOc1ccc(-c2nn(-c3ccc(Cl)cc3)cc2C=C2C(=O)NC(=O)NC2=O)cc1`, the inhibition [1] is reported as over 70%.

Molecule `CCOc1ccc(-c2nn(-c3ccc(Cl)cc3)cc2/C=C2/SC(=S)NC2=O)cc1` has an IC50 (Prostaglandin E synthase) of 1.04 µM and an inhibition [1] of over 70%.

Molecule `O=C1NC(=O)C(=Cc2cn(-c3ccc(Cl)cc3)nc2-c2ccc(OCc3ccccc3)cc2)C(=O)N1` has an IC50 (Prostaglandin E synthase) of 0.598 µM and an inhibition [1] of over 70%.

`CCOc1ccc(-c2nn(-c3ccc(Cl)cc3)cc2C=C(C#N)C#N)cc1` was tested, and the inhibition [1] was 51%.

`CCOc1ccc(-c2nn(-c3ccc(Cl)cc3)cc2/C=C(\C#N)C(=O)O)cc1` showed an IC50 (Prostaglandin E synthase) of 0.283 µM and an inhibition [1] of over 70%.

Work on `O=C1NC(=O)C(=Cc2cn(-c3ccc(Cl)cc3)nc2-c2ccccc2)C(=O)N1` yielded an IC50 (Prostaglandin E synthase) of 0.337 µM and an inhibition [1] of over 70%.

`CCCCCCOc1ccc(-c2nn(-c3ccc(Cl)cc3)cc2/C=C(\C#N)C(=O)O)cc1` was tested, and the IC50 (Prostaglandin E synthase) was 0.083 µM, the inhibition [1] was over 70% and the inhibition at 2 min, 100 µM (COX1/COX2) was 19%.

Molecule `CCOc1ccc(-c2nn(-c3ccc(Cl)cc3)cc2/C=C2/SC(=O)N(CC(=O)O)C2=O)cc1` has an IC50 (Prostaglandin E synthase) of 0.041 µM, an inhibition [1] of over 70% and an inhibition at 2 min, 100 µM (COX1/COX2) of 6.8%.

Work on `O=C1NC(=S)NC(=O)C1=Cc1cn(-c2ccc(Cl)cc2)nc1-c1ccc(OCc2ccccc2)cc1` yielded an IC50 (Prostaglandin E synthase) of 0.797 µM and an inhibition [1] of over 70%.

`CCCCOc1ccc(-c2nn(-c3ccccc3)cc2C=C2C(=O)NC(=O)NC2=O)cc1` gave an inhibition [1] of over 70%.

Work on `CCCCCCOc1ccc(-c2nn(-c3ccc(Cl)cc3)cc2/C=C2/SC(=S)NC2=O)cc1` yielded an IC50 (Prostaglandin E synthase) of 1.73 µM and an inhibition [1] of over 70%.

Work on `CCCCCCCCOc1ccc(-c2nn(-c3ccc(Cl)cc3)cc2C=C2C(=O)NC(=O)NC2=O)cc1` yielded an inhibition [1] of over 70%.

Work on `CCCCCCOc1ccc(-c2nn(-c3ccc(Cl)cc3)cc2/C=C(\C#N)C(N)=O)cc1` yielded an inhibition [1] of 14%.
